ChEMBL document CHEMBL1671683, “Activity of linezolid in an in vitro pharmacokinetic-pharmacodynamic model using different dosages and Staphylococcus aureus and Enterococcus faecalis strains with and without a hypermutator phenotype” (Antimicrob Agents Chemother, 2010)

Legend:
Enterococcus faecalis [1] = experiment: Bactericidal activity against 14 hrs peripheral compartment culture samples of Enterococcus faecalis Ef1497 MutM3 in two-compartment pharmacokinetic/pharmacodynamic model assessed as effect on bacterial count at 600 mg, bid administered as 0.5 hr infusion; assay type: functional
Outline: (§1)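 An 18-h culture concentrated 50-fold was injected into the peripheral compartment 3 h pre-sampling (~10^8 CFU/ml E. faecalis, 10^9 S. aureus). Counts came from dilution plating (detection limit 2–3 log10 CFU/ml), expressed as Δlog CFU/ml from treatment start. Run in duplicate.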

Enterococcus faecalis [2] = experiment: Bactericidal activity against 14 hrs peripheral compartment culture samples of Enterococcus faecalis Ef1497 in two-compartment pharmacokinetic/pharmacodynamic model assessed as effect on bacterial count at 800 mg, bid administered as 0.5 hr infusion; assay type: functional; outline: as §1
Enterococcus faecalis [3] = experiment: Bactericidal activity against 12.5 hrs peripheral compartment culture samples of Enterococcus faecalis Ef1497 in two-compartment pharmacokinetic/pharmacodynamic model assessed as effect on bacterial count at 800 mg, bid administered as 0.5 hr infusion; assay type: functional; outline: as §1
[4] = Total clearance in two-compartment pharmacokinetic/pharmacodynamic model at 200 mg, bid administered as 0.5 hr infusion over 24 hrs; assay type: ADME, organism-based; settings: in vivo, iv
[5] = Residual concentration at the end of the administration interval in two-compartment pharmacokinetic/pharmacodynamic model at 200 mg, bid administered as 0.5 hr infusion over 24 hrs; assay type: ADME; settings: in vivo, iv
[6] = Apparent volume of distribution in two-compartment pharmacokinetic/pharmacodynamic model bid administered as 0.5 hr infusion over 24 hrs; settings: in vivo, iv
Enterococcus faecalis [7] = experiment: AUBC (0 to 24 hrs) in Enterococcus faecalis Ef1497 in two-compartment pharmacokinetic/pharmacodynamic model at 800 mg, bid administered as 0.5 hr infusion for 2 days; assay type: functional
Outline: (§2)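 Hollow-fibre two-compartment model in cation-adjusted, protein-free MH broth at 37°C. Human total-plasma linezolid profile simulated as 0.5-h infusion every 12 h for 48 h. Concentrated 18-h culture injected into the peripheral compartment 3 h before first sample, giving about 10^8 (E. faecalis) or 10^9 (S. aureus) CFU/ml. Viable counts by dilution plating over 0–24 h. Area indices calculated versus growth control curve. Duplicate runs.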

Enterococcus faecalis [8] = experiment: T>MIC in Enterococcus faecalis Ef1497 in two-compartment pharmacokinetic/pharmacodynamic model at 600 mg, bid administered as 0.5 hr infusion for 2 days; assay type: functional
[9] = Cmax in two-compartment pharmacokinetic/pharmacodynamic model at 200 mg, bid administered as 0.5 hrs infusion; assay type: ADME, organism-based; set-up: dose 200 mg; settings: iv
Enterococcus faecalis [10] = experiment: ABBC (0 to 24 hrs) in Enterococcus faecalis ATCC 29212 in two-compartment pharmacokinetic/pharmacodynamic model at 200 mg, bid administered as 0.5 hr infusion for 2 days; assay type: functional; outline: as §2
Enterococcus faecalis [11] = experiment: Bactericidal activity against 12 hrs peripheral compartment culture samples of Enterococcus faecalis ATCC 29212 in two-compartment pharmacokinetic/pharmacodynamic model assessed as effect on bacterial count at 600 mg, bid administered as 0.5 hr infusion; assay type: functional
Outline: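 Two-compartment hollow-fibre model in cation-adjusted, protein-free MH broth, 37°C. Linezolid given as simulated 0.5-h infusion twice daily. Inoculum grown 18 h, concentrated 50-fold and placed in the peripheral compartment 3 h before t0. Peripheral samples at set times counted by dilution plating. First 10-fold dilution not plated, limiting detection to 2–3 log10 CFU/ml. Δlog CFU/ml taken from t0 count. Duplicates.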

[12] = AUC in two-compartment pharmacokinetic/pharmacodynamic model at 200 mg, bid administered as 0.5 hrs infusion; assay type: ADME; settings: iv
Staphylococcus aureus = experiment: Bactericidal activity against 13 hrs peripheral compartment culture samples of Staphylococcus aureus RN4220 in two-compartment pharmacokinetic/pharmacodynamic model assessed as effect on bacterial count at 600 mg, bid administered as 0.5 hr infusion; assay type: functional; outline: as §1
[13] = tested on: Staphylococcus aureus subsp. aureus RN4220; experiment: T>MIC in Staphylococcus aureus RN4220 MutS2 in two-compartment pharmacokinetic/pharmacodynamic model at 600 mg, bid administered as 0.5 hr infusion for 2 days; assay type: functional

**Q.** Which results are given for CC(=O)NC[C@H]1CN(c2ccc(N3CCOCC3)c(F)c2)C(=O)O1 [LINEZOLID]?
**A.** log10CFU/ml (Enterococcus faecalis [1]): 0.28; log10CFU/ml (Enterococcus faecalis [2]): -0.05; log10CFU/ml (Enterococcus faecalis [3]): -0.03; clearance [4]: 252 mL/min; Drug uptake [5]: 0.31 µg/mL; Vd [6]: 115 L; AUBC (Enterococcus faecalis [7]): 210.5 log10CFU/ml.hr; fT>MIC (Enterococcus faecalis [8]): 69%; Cmax [9]: 4380 ng/mL; ABBC (Enterococcus faecalis [10]): 5.11 log10CFU/ml.hr; log10CFU/ml (Enterococcus faecalis [11]): 0.15; AUC at 0.5 h [12]: 10100 ng·h/mL; log10CFU/ml (Staphylococcus aureus): -0.22; fT>MIC [13]: 66.6%
